Measurements taken from ChEMBL document CHEMBL3425404, “Structure-activity relationship in a purine-scaffold compound series with selectivity for the endoplasmic reticulum Hsp90 paralog Grp94” (J Med Chem, 2015).
Calls of active or inactive are those of the source. The calls are words filed in the database; no cut-off is given here.

Key:
Homo sapiens [1] = species: Homo sapiens; test: Selectivity ratio of IC50 for recombinant Hsp90beta (unknown origin) to IC50 for recombinant Grp94 (unknown origin)
[2] = biological target: Heat shock protein HSP90 (Homo sapiens) (UniProt P07900+P08238); test: Inhibition of HSP90 in human SKBR3 cells assessed as induction of HSP70 activity at 1 to 25 uM after 24 hrs by Western blot analysis; type: cell-based; conditions: SK-BR-3
In short: (§1)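 SKBr3 cells were treated 24 h with DMSO vehicle or compound, then lysed in RIPA with protease inhibitors. Lysate (5−50 μg) was run on SDS−PAGE and immunoblotted for HER2 or Hsp70, with β-actin as loading control. Detection was by HRP secondary and ECL, with densitometry. Blots are representative of triplicate experiments.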

Nucleic Acid = test: Ratio of drug level in tumor to heart in nu/nu athymic mouse xenografted with human MDA-MB-468 cells at 75 mg/kg, ip measured at 24 hrs by LC-MS/MS analysis; type: ADME, organism-based; set-up: dose 75 mg/kg, route intraperitoneal; conditions: in vivo
In short: (§2)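 Mice bearing subcutaneous MDA-MB-468 breast tumors (1 × 10^7 cells in right flank) got a single 75 mg/kg ip dose, n = 4 per time point. They were sacrificed at 2 and 24 h. Drug in tumor, tissues and plasma was quantified by LC−MS/MS, and tumor-to-tissue or tumor-to-plasma ratios were computed. Mean ± error.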

Homo sapiens [3] = species: Homo sapiens; test: Selectivity ratio of IC50 for recombinant Trap1 (unknown origin) to IC50 for recombinant Grp94 (unknown origin)
[4] = biological target: Endoplasmin (Homo sapiens) (UniProt P14625); test: Inhibition of Grp94 in human SKBR3 cells overexpressing HER2 assessed as degradation of HER2 at 1 to 25 uM after 24 hrs by Western blot analysis; type: cell-based; conditions: SK-BR-3; in short: as §1
RAW264.7 = test: Inhibition of HSP90 in mouse RAW264.7 cells assessed as inhibition of LPS-induced TNFalpha production at 2 to 16 uM after 18 hrs by ELISA; type: cell-based
[5] = biological target: Endoplasmin (Mus musculus) (UniProt P08113); test: Inhibition of Grp94 in mouse RAW264.7 cells assessed as inhibition of CpG-induced TNFalpha production after 18 hrs by ELISA; type: cell-based
[6] = Drug uptake in tumor of nu/nu athymic mouse xenografted with human MDA-MB-468 cells at 75 mg/kg, ip measured at 2 hrs by LC-MS/MS analysis; type: ADME, organism-based; set-up: dose 75 mg/kg, route intraperitoneal; conditions: read-out: Drug uptake; in short: as §2
[7] = Ratio of drug level in tumor to plasma in nu/nu athymic mouse xenografted with human MDA-MB-468 cells at 75 mg/kg, ip measured at 24 hrs by LC-MS/MS analysis; type: ADME, organism-based; set-up: dose 75 mg/kg, route intraperitoneal; in short: as §2
Mus musculus = test: Acute toxicity in nu/nu athymic mouse xenografted with human MDA-MB-468 cells at 150 mg/kg, ip; type: organism-based; set-up: dose 150 mg/kg, route intraperitoneal; conditions: in vivo
In short: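 MDA-MB-468 cells (1 × 10^7) were implanted sc in the right flank and allowed to grow. Tumour-bearing mice (n = 4) received 75 or 150 mg/kg ip and were followed for acute toxicity. Augmentin was given in the drinking water during therapy.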

[8] = biological target: Endoplasmin (Homo sapiens) (UniProt P14625); test: Inhibition of Grp94 in HEK293T cells assessed as downregulation of TLR9 protein expression in post ER compartment after 24 hrs by confocal microscopic analysis; type: cell-based; conditions: HEK-293T
In short: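 HEK293T cells were transfected with HA-tagged human TLR9 and split onto chamber slides 24 h later. They were then treated 24 h at varying concentrations. Cells were fixed in 4% paraformaldehyde, permeabilized with Triton X-100 and blocked in 3% BSA. They were stained with anti-HA then Cy3 secondary, with DAPI. Imaging was by confocal microscopy, and fluorescence intensity was normalized to cell number.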

[9] = Oral bioavailability in B6D2F1 mouse at 10 mg/kg by LC-MS/MS analysis; type: ADME, organism-based; conditions: in vivo
In short: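 Male B6D2F1 mice (n = 2 per time point, 20 total) got a single 10 mg/kg iv or oral dose in 30% captisol, 5 mM citrate pH 4.2. Plasma levels at sacrifice times were measured by LC−MS/MS, converted to molar assuming 1 g = 1 mL, and plotted versus time. Oral F was derived.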

[10] = biological target: Endoplasmin (Mus musculus) (UniProt P08113); test: Inhibition of Grp94 in mouse differentiated C2C12 cells assessed as inhibition of IGF-2 secretion after 24 hrs by ELISA; type: cell-based
In short: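 C2C12 mouse myoblasts were shifted to differentiation medium (DMEM, 2% horse serum) and treated 24 h with compounds. Medium was captured overnight at 4 °C on anti-IGF-II ELISA plates and detected with biotinylated antibody, HRP-streptavidin and TMB. A450 was read, and IGF-II was quantified against a recombinant IGF-II standard curve.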

[11] = Plasma concentration in nu/nu athymic mouse xenografted with human MDA-MB-468 cells at 75 mg/kg, ip measured at 2 hrs by LC-MS/MS analysis; type: ADME, organism-based; set-up: dose 75 mg/kg, route intraperitoneal; in short: as §2
[12] = Binding affinity to full length yeast His-tagged Hsp90 (1 to 709) overexpressed in Escherichia coli BL21 Star (DE3) by tryptophan fluorescence assay; set-up: species or system Saccharomyces cerevisiae
Endoplasmin = Endoplasmin (Canis lupus familiaris, UniProt P41148); test: Binding affinity to canine full-length His-tagged GRP94 (28 to 754 residues lacking 287 to 327 residues) expressed in Escherichia coli by tryptophan fluorescence assay
Endoplasmin, sequence (P41148 22-804 limits assumed): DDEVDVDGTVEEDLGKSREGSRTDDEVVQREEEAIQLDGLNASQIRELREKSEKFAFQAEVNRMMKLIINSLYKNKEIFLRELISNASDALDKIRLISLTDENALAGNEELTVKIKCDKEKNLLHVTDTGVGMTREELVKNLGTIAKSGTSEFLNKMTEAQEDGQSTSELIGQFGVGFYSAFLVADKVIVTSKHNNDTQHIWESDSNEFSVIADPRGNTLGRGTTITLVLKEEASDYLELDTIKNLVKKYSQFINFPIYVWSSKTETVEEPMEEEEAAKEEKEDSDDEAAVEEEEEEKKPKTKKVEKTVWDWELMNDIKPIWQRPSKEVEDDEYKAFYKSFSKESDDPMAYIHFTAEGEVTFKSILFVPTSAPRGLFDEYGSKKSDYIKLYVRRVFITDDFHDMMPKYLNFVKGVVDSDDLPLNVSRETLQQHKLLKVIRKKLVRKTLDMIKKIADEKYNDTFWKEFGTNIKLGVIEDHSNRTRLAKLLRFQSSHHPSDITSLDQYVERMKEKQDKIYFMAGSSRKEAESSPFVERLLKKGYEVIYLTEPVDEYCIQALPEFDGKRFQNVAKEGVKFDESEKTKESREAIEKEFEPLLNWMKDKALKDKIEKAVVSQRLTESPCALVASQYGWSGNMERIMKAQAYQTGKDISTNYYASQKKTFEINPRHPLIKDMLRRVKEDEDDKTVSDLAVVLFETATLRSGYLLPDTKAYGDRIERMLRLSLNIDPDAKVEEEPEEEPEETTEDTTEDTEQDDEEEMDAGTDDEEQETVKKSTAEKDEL

Endoplasmin (Homo sapiens), sequence (P14625 whole entry): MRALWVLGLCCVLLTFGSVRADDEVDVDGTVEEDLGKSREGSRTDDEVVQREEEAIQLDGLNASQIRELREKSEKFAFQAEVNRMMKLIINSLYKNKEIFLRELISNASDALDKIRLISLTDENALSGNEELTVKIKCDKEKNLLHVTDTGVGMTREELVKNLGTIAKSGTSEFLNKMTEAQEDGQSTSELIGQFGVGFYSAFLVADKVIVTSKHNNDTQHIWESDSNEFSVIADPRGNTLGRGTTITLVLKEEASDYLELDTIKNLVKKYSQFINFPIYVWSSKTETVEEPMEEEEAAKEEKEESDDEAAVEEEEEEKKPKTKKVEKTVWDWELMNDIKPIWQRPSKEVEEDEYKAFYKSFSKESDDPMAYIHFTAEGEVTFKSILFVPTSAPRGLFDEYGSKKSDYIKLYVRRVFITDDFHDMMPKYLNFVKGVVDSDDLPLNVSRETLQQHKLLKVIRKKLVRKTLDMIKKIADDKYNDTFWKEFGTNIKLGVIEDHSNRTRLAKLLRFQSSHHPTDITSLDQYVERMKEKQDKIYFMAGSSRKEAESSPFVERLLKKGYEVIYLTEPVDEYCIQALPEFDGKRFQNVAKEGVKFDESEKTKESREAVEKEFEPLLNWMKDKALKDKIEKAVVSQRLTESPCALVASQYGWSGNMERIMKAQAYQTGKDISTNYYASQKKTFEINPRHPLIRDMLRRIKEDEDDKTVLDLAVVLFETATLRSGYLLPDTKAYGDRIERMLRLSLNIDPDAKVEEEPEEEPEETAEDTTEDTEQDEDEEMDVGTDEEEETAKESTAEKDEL
Endoplasmin (Mus musculus), sequence (P08113 whole entry): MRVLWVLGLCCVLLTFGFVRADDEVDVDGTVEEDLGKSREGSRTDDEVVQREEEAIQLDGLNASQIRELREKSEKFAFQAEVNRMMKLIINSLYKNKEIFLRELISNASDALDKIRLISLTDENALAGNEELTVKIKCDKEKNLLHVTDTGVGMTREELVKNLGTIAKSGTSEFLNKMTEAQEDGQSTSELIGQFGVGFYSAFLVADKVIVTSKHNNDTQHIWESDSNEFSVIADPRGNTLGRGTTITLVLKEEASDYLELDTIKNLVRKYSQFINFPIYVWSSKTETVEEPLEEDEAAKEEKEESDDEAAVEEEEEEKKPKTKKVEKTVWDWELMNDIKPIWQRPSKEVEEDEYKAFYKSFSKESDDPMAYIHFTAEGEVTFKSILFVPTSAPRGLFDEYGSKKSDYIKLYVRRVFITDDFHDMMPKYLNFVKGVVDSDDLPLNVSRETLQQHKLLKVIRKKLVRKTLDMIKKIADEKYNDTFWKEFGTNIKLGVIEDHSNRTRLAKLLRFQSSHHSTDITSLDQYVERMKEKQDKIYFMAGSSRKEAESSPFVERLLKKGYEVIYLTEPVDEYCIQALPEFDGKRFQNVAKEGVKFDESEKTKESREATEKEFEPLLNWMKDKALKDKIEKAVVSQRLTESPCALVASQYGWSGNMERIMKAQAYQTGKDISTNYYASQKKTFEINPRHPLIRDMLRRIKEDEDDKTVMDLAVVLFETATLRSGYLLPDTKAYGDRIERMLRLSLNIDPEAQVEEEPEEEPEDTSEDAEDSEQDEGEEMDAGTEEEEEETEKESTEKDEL

Row | Compound | Ratio IC50 (Homo sapiens [1]) | inhibition [2] | Ratio (Nucleic Acid) | Ratio IC50 (Homo sapiens [3]) | inhibition [4] | inhibition (RAW264.7) | inhibition [5] | concentration at 2 h [6] | Kp at 24 h [7] | Activity (Mus musculus) | inhibition [8] | bioavailability [9] | inhibition [10] | concentration at 2 h [11] | Kd [12] | Kd (Endoplasmin)
1 | CC(C)NCCCn1c(Sc2cc(Cl)cc(Cl)c2)nc2c(N)ncnc21 | > 100 | inactive | 100 | 33 | Active | inactive | Dose-dependent effect | 850 µM | 200 | Non-toxic | Dose-dependent effect | 80% | Dose-dependent effect | 100 µM |  | 
2 | COC(=O)c1c(O)cc(O)c(Cl)c1CCC(=O)NC1=CC(=O)C(OC)=CC1=O |  |  |  |  |  |  |  |  |  |  |  |  |  |  | 870 nM | 520 nM
